# Laboratory results from ChEMBL document CHEMBL5303300, “EUbOPEN Chemogenomics Library - Multiplex” (2023).
# Where “and” joins values, the source holds several entries; their conditions need not be identical. Equal values may be shown once.
# How the values were obtained:
# Format in all cases: toxicity, cell-based
# HEK-293T = experiment: Multiplex assay against HEK293T; details: human, number of replicates 2
# Outline: (§1)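 Phenotypes for tubulin, mitochondrial mass and membrane permeability are expressed as per cents of healthy-nucleus cells. Cells were stained live at seeding with Hoechst33342, BioTracker Green Microtubule Cytoskeleton Dye, MitoTracker Red and Annexin V Alexa Fluor 680, then imaged after compound addition on a CQ1 microscope at 37°C and 5% CO2. Machine-learning gating in CellPathfinder separated Hoechst high-intensity objects from normal cells, divided normal cells by nuclear state (healthy, pyknosed, fragmented) and divided pyknosed cells into mitotic or apoptotic.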
# Fibroblast = experiment: Multiplex assay against human fibroblast; details: number of replicates 2; outline: as §1
# U2OS = experiment: Multiplex assay against U2OS; details: human, number of replicates 2; outline: as §1
# [1] = 12 h, 1 µM, compound concentration 1 uM
# [2] = 12 h, 10 µM, compound concentration 10 uM
# [3] = 24 h, 1 µM, compound concentration 1 uM
# [4] = 24 h, 10 µM, compound concentration 10 uM
# [5] = 48 h, 1 µM, compound concentration 1 uM
# [6] = 48 h, 10 µM, compound concentration 10 uM
smiles,measurement,setting,value
COc1cc(N2CCN(C)CC2)ccc1Nc1ncc2c(n1)N(C)c1ccccc1C(=O)N2CC(F)(F)F,Population Apoptotic (%),HEK-293T; [1],31% and 35%
same,Population Fragmented Nuclei (%),HEK-293T; [1],3% and 2%
same,Population Healthy Nuclei (%),HEK-293T; [1],87% and 86%
same,Population Hoechst High Intensity Objects (%),HEK-293T; [1],5% and 6%
same,Population Membrane Permeable-Phenotype (%),HEK-293T; [1],3%
same,Population Mitochondria Different-Phenotype (%),HEK-293T; [1],20% and 16%
same,Population Mitotic Cells (%),HEK-293T; [1],68% and 64%
same,Population Normal (%),HEK-293T; [1],94% and 93%
same,Population Pyknosed Nuclei (%),HEK-293T; [1],9% and 10%
same,Population Tubulin-Different-Phenotype (%),HEK-293T; [1],86% and 78%
same,Total Cell Count,HEK-293T; [1],866 and 792
same,Population Apoptotic (%),HEK-293T; [2],55% and 51%
same,Population Fragmented Nuclei (%),HEK-293T; [2],1% and 3%
same,Population Healthy Nuclei (%),HEK-293T; [2],81% and 83%
same,Population Hoechst High Intensity Objects (%),HEK-293T; [2],13% and 12%
same,Population Membrane Permeable-Phenotype (%),HEK-293T; [2],5% and 4%
same,Population Mitochondria Different-Phenotype (%),HEK-293T; [2],49% and 52%
same,Population Mitotic Cells (%),HEK-293T; [2],44% and 48%
same,Population Normal (%),HEK-293T; [2],86% and 87%
same,Population Pyknosed Nuclei (%),HEK-293T; [2],16% and 13%
same,Population Tubulin-Different-Phenotype (%),HEK-293T; [2],95%
same,Total Cell Count,HEK-293T; [2],412 and 483
same,Population Apoptotic (%),HEK-293T; [3],27% and 32%
same,Population Fragmented Nuclei (%),HEK-293T; [3],3% and 5%
same,Population Healthy Nuclei (%),HEK-293T; [3],90% and 86%
same,Population Hoechst High Intensity Objects (%),HEK-293T; [3],7%
same,Population Membrane Permeable-Phenotype (%),HEK-293T; [3],2%
same,Population Mitochondria Different-Phenotype (%),HEK-293T; [3],8% and 9%
same,Population Mitotic Cells (%),HEK-293T; [3],72% and 67%
same,Population Normal (%),HEK-293T; [3],92%
same,Population Pyknosed Nuclei (%),HEK-293T; [3],5% and 7%
same,Population Tubulin-Different-Phenotype (%),HEK-293T; [3],68%
same,Total Cell Count,HEK-293T; [3],1356 and 1127
same,Population Apoptotic (%),HEK-293T; [4],42% and 49%
same,Population Fragmented Nuclei (%),HEK-293T; [4],3% and 4%
same,Population Healthy Nuclei (%),HEK-293T; [4],80% and 83%
same,Population Hoechst High Intensity Objects (%),HEK-293T; [4],6% and 11%
same,Population Membrane Permeable-Phenotype (%),HEK-293T; [4],2% and 1%
same,Population Mitochondria Different-Phenotype (%),HEK-293T; [4],60% and 59%
same,Population Mitotic Cells (%),HEK-293T; [4],57% and 50%
same,Population Normal (%),HEK-293T; [4],93% and 88%
same,Population Pyknosed Nuclei (%),HEK-293T; [4],16% and 12%
same,Population Tubulin-Different-Phenotype (%),HEK-293T; [4],95%
same,Total Cell Count,HEK-293T; [4],451 and 561
same,Population Fragmented Nuclei (%),HEK-293T; [5],10% and 14%
same,Population Healthy Nuclei (%),HEK-293T; [5],86% and 82%
same,Population Hoechst High Intensity Objects (%),HEK-293T; [5],11% and 10%
same,Population Membrane Permeable-Phenotype (%),HEK-293T; [5],4% and 6%
same,Population Mitochondria Different-Phenotype (%),HEK-293T; [5],2% and 0%
same,Population Mitotic Cells (%),HEK-293T; [5],82% and 95%
same,Population Normal (%),HEK-293T; [5],88% and 89%
same,Population Pyknosed Nuclei (%),HEK-293T; [5],3%
same,Population Tubulin-Different-Phenotype (%),HEK-293T; [5],51% and 48%
same,Total Cell Count,HEK-293T; [5],2136 and 2988
same,Population Apoptotic (%),HEK-293T; [6],50% and 55%
same,Population Fragmented Nuclei (%),HEK-293T; [6],4% and 5%
same,Population Healthy Nuclei (%),HEK-293T; [6],79% and 83%
same,Population Hoechst High Intensity Objects (%),HEK-293T; [6],8% and 11%
same,Population Membrane Permeable-Phenotype (%),HEK-293T; [6],7% and 11%
same,Population Mitochondria Different-Phenotype (%),HEK-293T; [6],37% and 31%
same,Population Mitotic Cells (%),HEK-293T; [6],50% and 44%
same,Population Normal (%),HEK-293T; [6],91% and 88%
same,Population Pyknosed Nuclei (%),HEK-293T; [6],15% and 11%
same,Population Tubulin-Different-Phenotype (%),HEK-293T; [6],91% and 94%
same,Total Cell Count,HEK-293T; [6],580 and 656
same,Population Apoptotic (%),Fibroblast; [1],50% and 44%
same,Population Fragmented Nuclei (%),Fibroblast; [1],14% and 10%
same,Population Healthy Nuclei (%),Fibroblast; [1],74% and 76%
same,Population Hoechst High Intensity Objects (%),Fibroblast; [1],0%
same,Population Membrane Permeable-Phenotype (%),Fibroblast; [1],1% and 2%
same,Population Mitochondria Different-Phenotype (%),Fibroblast; [1],1%
same,Population Mitotic Cells (%),Fibroblast; [1],50% and 55%
same,Population Normal (%),Fibroblast; [1],100%
same,Population Pyknosed Nuclei (%),Fibroblast; [1],10% and 13%
same,Population Tubulin-Different-Phenotype (%),Fibroblast; [1],32% and 20%
same,Total Cell Count,Fibroblast; [1],214 and 269
same,Population Apoptotic (%),Fibroblast; [2],27% and 35%
same,Population Fragmented Nuclei (%),Fibroblast; [2],45% and 17%
same,Population Healthy Nuclei (%),Fibroblast; [2],40% and 66%
same,Population Hoechst High Intensity Objects (%),Fibroblast; [2],4% and 0%
same,Population Membrane Permeable-Phenotype (%),Fibroblast; [2],1% and 3%
same,Population Mitochondria Different-Phenotype (%),Fibroblast; [2],7% and 11%
same,Population Mitotic Cells (%),Fibroblast; [2],72% and 64%
same,Population Normal (%),Fibroblast; [2],95% and 100%
same,Population Pyknosed Nuclei (%),Fibroblast; [2],14% and 16%
same,Population Tubulin-Different-Phenotype (%),Fibroblast; [2],57% and 67%
same,Total Cell Count,Fibroblast; [2],330 and 243
same,Population Apoptotic (%),Fibroblast; [3],75% and 29%
same,Population Fragmented Nuclei (%),Fibroblast; [3],17% and 18%
same,Population Healthy Nuclei (%),Fibroblast; [3],77% and 73%
same,Population Hoechst High Intensity Objects (%),Fibroblast; [3],0%
same,Population Membrane Permeable-Phenotype (%),Fibroblast; [3],1%
same,Population Mitochondria Different-Phenotype (%),Fibroblast; [3],1% and 3%
same,Population Mitotic Cells (%),Fibroblast; [3],25% and 70%
same,Population Normal (%),Fibroblast; [3],99% and 100%
same,Population Pyknosed Nuclei (%),Fibroblast; [3],5% and 8%
same,Population Tubulin-Different-Phenotype (%),Fibroblast; [3],33% and 18%
same,Total Cell Count,Fibroblast; [3],241 and 300
same,Population Apoptotic (%),Fibroblast; [4],62% and 44%
same,Population Fragmented Nuclei (%),Fibroblast; [4],41% and 15%
same,Population Healthy Nuclei (%),Fibroblast; [4],47% and 69%
same,Population Hoechst High Intensity Objects (%),Fibroblast; [4],5% and 0%
same,Population Membrane Permeable-Phenotype (%),Fibroblast; [4],2%
same,Population Mitochondria Different-Phenotype (%),Fibroblast; [4],27% and 34%
same,Population Mitotic Cells (%),Fibroblast; [4],37% and 55%
same,Population Normal (%),Fibroblast; [4],94% and 100%
same,Population Pyknosed Nuclei (%),Fibroblast; [4],10% and 15%
same,Population Tubulin-Different-Phenotype (%),Fibroblast; [4],69% and 78%
same,Total Cell Count,Fibroblast; [4],294 and 218
same,Population Apoptotic (%),Fibroblast; [5],70% and 45%
same,Population Fragmented Nuclei (%),Fibroblast; [5],23% and 16%
same,Population Healthy Nuclei (%),Fibroblast; [5],72% and 77%
same,Population Hoechst High Intensity Objects (%),Fibroblast; [5],0%
same,Population Membrane Permeable-Phenotype (%),Fibroblast; [5],2% and 1%
same,Population Mitochondria Different-Phenotype (%),Fibroblast; [5],1%
same,Population Mitotic Cells (%),Fibroblast; [5],30% and 55%
same,Population Normal (%),Fibroblast; [5],100% and 99%
same,Population Pyknosed Nuclei (%),Fibroblast; [5],4% and 6%
same,Population Tubulin-Different-Phenotype (%),Fibroblast; [5],17% and 10%
same,Total Cell Count,Fibroblast; [5],249 and 315
same,Population Apoptotic (%),Fibroblast; [6],76% and 79%
same,Population Fragmented Nuclei (%),Fibroblast; [6],42% and 17%
same,Population Healthy Nuclei (%),Fibroblast; [6],50% and 72%
same,Population Hoechst High Intensity Objects (%),Fibroblast; [6],4% and 1%
same,Population Membrane Permeable-Phenotype (%),Fibroblast; [6],0% and 4%
same,Population Mitochondria Different-Phenotype (%),Fibroblast; [6],28% and 18%
same,Population Mitotic Cells (%),Fibroblast; [6],23% and 20%
same,Population Normal (%),Fibroblast; [6],95% and 98%
same,Population Pyknosed Nuclei (%),Fibroblast; [6],7% and 10%
same,Population Tubulin-Different-Phenotype (%),Fibroblast; [6],68% and 71%
same,Total Cell Count,Fibroblast; [6],288 and 232
same,Population Apoptotic (%),U2OS; [1],80% and 51%
same,Population Fragmented Nuclei (%),U2OS; [1],11% and 4%
same,Population Healthy Nuclei (%),U2OS; [1],76% and 82%
same,Population Hoechst High Intensity Objects (%),U2OS; [1],0%
same,Population Membrane Permeable-Phenotype (%),U2OS; [1],3%
same,Population Mitotic Cells (%),U2OS; [1],20% and 48%
same,Population Normal (%),U2OS; [1],100% and 99%
same,Population Pyknosed Nuclei (%),U2OS; [1],11% and 12%
same,Population Tubulin-Different-Phenotype (%),U2OS; [1],21% and 22%
same,Population Apoptotic (%),U2OS; [2],64% and 53%
same,Population Healthy Nuclei (%),U2OS; [2],45% and 78%
same,Population Hoechst High Intensity Objects (%),U2OS; [2],0%
same,Population Membrane Permeable-Phenotype (%),U2OS; [2],17% and 28%
same,Population Mitochondria Different-Phenotype (%),U2OS; [2],58% and 54%
same,Population Mitotic Cells (%),U2OS; [2],35% and 46%
same,Population Normal (%),U2OS; [2],100%
same,Population Pyknosed Nuclei (%),U2OS; [2],37% and 19%
same,Population Tubulin-Different-Phenotype (%),U2OS; [2],88% and 85%
same,Population Apoptotic (%),U2OS; [3],66% and 68%
same,Population Healthy Nuclei (%),U2OS; [3],69% and 83%
same,Population Hoechst High Intensity Objects (%),U2OS; [3],0%
same,Population Membrane Permeable-Phenotype (%),U2OS; [3],3% and 1%
same,Population Mitochondria Different-Phenotype (%),U2OS; [3],18% and 19%
same,Population Mitotic Cells (%),U2OS; [3],33% and 31%
same,Population Normal (%),U2OS; [3],100% and 99%
same,Population Pyknosed Nuclei (%),U2OS; [3],15% and 13%
same,Population Tubulin-Different-Phenotype (%),U2OS; [3],11% and 30%
same,Population Apoptotic (%),U2OS; [4],73%
same,Population Fragmented Nuclei (%),U2OS; [4],15% and 6%
same,Population Healthy Nuclei (%),U2OS; [4],39% and 55%
same,Population Hoechst High Intensity Objects (%),U2OS; [4],0%
same,Population Membrane Permeable-Phenotype (%),U2OS; [4],30% and 44%
same,Population Mitochondria Different-Phenotype (%),U2OS; [4],69% and 73%
same,Population Mitotic Cells (%),U2OS; [4],26%
same,Population Normal (%),U2OS; [4],100%
same,Population Pyknosed Nuclei (%),U2OS; [4],45% and 37%
same,Population Tubulin-Different-Phenotype (%),U2OS; [4],92% and 95%
same,Population Apoptotic (%),U2OS; [5],66% and 72%
same,Population Healthy Nuclei (%),U2OS; [5],62% and 84%
same,Population Hoechst High Intensity Objects (%),U2OS; [5],0%
same,Population Membrane Permeable-Phenotype (%),U2OS; [5],2% and 3%
same,Population Mitochondria Different-Phenotype (%),U2OS; [5],2% and 11%
same,Population Mitotic Cells (%),U2OS; [5],33% and 27%
same,Population Normal (%),U2OS; [5],100% and 99%
same,Population Pyknosed Nuclei (%),U2OS; [5],22% and 12%
same,Population Tubulin-Different-Phenotype (%),U2OS; [5],29% and 37%
same,Population Apoptotic (%),U2OS; [6],83% and 86%
same,Population Fragmented Nuclei (%),U2OS; [6],26% and 11%
same,Population Hoechst High Intensity Objects (%),U2OS; [6],2% and 0%
same,Population Membrane Permeable-Phenotype (%),U2OS; [6],85% and 66%
same,Population Mitochondria Different-Phenotype (%),U2OS; [6],71% and 74%
same,Population Mitotic Cells (%),U2OS; [6],16% and 13%
same,Population Normal (%),U2OS; [6],97% and 99%
same,Population Pyknosed Nuclei (%),U2OS; [6],57% and 34%
same,Population Tubulin-Different-Phenotype (%),U2OS; [6],100% and 94%
